Experimental data gathered from unrelated publications.

Structure (SMILES)	species	medium	route	dose	setting	Tmax
C#C[C@]1(COP(=O)(O)OP(=O)(O)OP(=O)(O)O)O[C@@H](n2cnc3c(N)nc(F)nc32)C[C@@H]1O	human	plasma	oral	200 mg	single dose	6 h
COc1cc(N2CCC(N3CCN(C)CC3)CC2)ccc1Nc1ncnc(Nc2ccccc2S(=O)(=O)C(C)C)n1	human	plasma	oral	325 mg	multiple doses, patients	3.75 h
CC(C)n1cc(C#N)c2cc(-n3cc(C(=O)O)cn3)ccc21	human	plasma	oral	100 mg	single dose, fasted, healthy volunteers	3.5 h
NS(=O)(=O)NCCNc1nonc1C(=NO)Nc1ccc(F)c(Br)c1	human	plasma	oral	700 mg	multiple doses, twice daily, steady state, patients	3 h
CCc1nc2c(C)cc(N3CCN(CC(=O)N4CC(O)C4)CC3)cn2c1N(C)c1nc(-c2ccc(F)cc2)c(C#N)s1	human	plasma	intravenous	0.1 mg	fasted, healthy volunteers	0 h
C[C@@H](Nc1cc(F)cc(F)c1)c1cc(C(=O)N(C)C)cc2c(=O)cc(N3CCOCC3)oc12	human	plasma	oral	30 mg	single dose, patients	2 h
CC(C)(O)c1ccccc1-c1ccc2[nH]c(/C=C/c3ccc(C(F)(F)F)cc3)nc2c1	male human	plasma	oral	120 mg	single dose, fasted	3 h
C=CC(=O)N(C)CCOc1c(N)ncnc1-c1cc(F)cc(NC(=O)c2ccc(C3CC3)cc2F)c1C	human	blood	oral	200 mg	single dose, healthy volunteers	1.25 h
CC(C)(Sc1ccncc1-c1ccc(C#N)c2ccccc12)C(=O)O	male human	plasma	oral	5 mg	single dose, fed, healthy volunteers	1.25 h
COc1ccc([C@@H]2CN(C(=O)[C@@H](O)CO)C[C@@]2(C)[C@@H](C)O)cc1OC1CN(c2ccc(C)cn2)C1	human	plasma	oral	5 mg	single dose, healthy volunteers	1.5 h
Cn1cc(-c2ccc(S(=O)(=O)[C@@H]3C[C@@H](C(=O)NC4(C#N)CC4)N(C(=O)C4(C(F)(F)F)CC4)C3)c(C(F)(F)F)c2)cn1	human	plasma	oral	300 mg	single dose, fasted, healthy volunteers	3.5 h
